Active and inactive are the calls of the source.
What was measured:
[1] = tested on: Human immunodeficiency virus 1; assay: Antiviral activity against HIV1 at 1 ug/ml; type: functional, organism-based
HCT-116 [2] = assay: Cytotoxicity against human HCT 116 with wild type p53 at 0.009 to 152 uM by MTT assay; type: functional
Method in brief: (§1)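 HCT116 p53+/+ and p53-/- cells grown in McCoy's medium with 2 mM L-glutamine, 1 mM sodium pyruvate, penicillin/streptomycin and 10% FBS at 37 °C, 5% CO2. Seeded at 4 × 10^5 cells/well and left to attach for 24 h. Exposed to 0-78 µg/mL compound for 72 h. MTT added (final 0.25 mg/mL) for 3 h, formazan dissolved in DMSO, A570 read, IC50 by curve fitting.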

HCT-116 [3] = assay: Cytotoxicity against human HCT 116 with wild type p53 at 0.008 to 124 uM by MTT assay; type: functional; method in brief: as §1
HCT-116 [4] = assay: Cytotoxicity against human HCT 116 with wild type p53 at 0.006 to 103 uM by MTT assay; type: functional; method in brief: as §1
HCT-116 [5] = assay: Cytotoxicity against human HCT 116 with null p53 mutant at 0.009 to 152 uM by MTT assay; type: functional; method in brief: as §1
HCT-116 [6] = assay: Cytotoxicity against human HCT 116 with null p53 mutant p53 at 0.008 to 124 uM by MTT assay; type: functional; method in brief: as §1
HCT-116 [7] = assay: Cytotoxicity against human HCT 116 with null p53 mutant at 0.006 to 103 uM by MTT assay; type: functional; method in brief: as §1
[8] = tested on: Human immunodeficiency virus 1; assay: Antiviral activity against HIV1 at 10 ug/ml; type: functional, organism-based

Measured: Activity

C/C(Cl)=C/C=C/C=C/C=C/C=C/C(O)=C1\C(=O)[C@H](CC(N)=O)N([C@@H]2OC[C@@H](O)[C@H](O)[C@H]2O[C@@H]2OC[C@@H](O)[C@@H](O)[C@@H]2O)C1=O
inactive: all assays above

C/C(Cl)=C/C=C/C=C/C=C/C=C/C(O)=C1\C(=O)[C@H](CC(N)=O)N([C@@H]2OC[C@@H](O)[C@H](O)[C@H]2O)C1=O
inactive: all assays above

CO[C@@H]1[C@H](O[C@@H]2CO[C@@H](O[C@@H]3[C@@H](O)[C@H](O)CO[C@H]3N3C(=O)/C(=C(O)/C=C/C=C/C=C/C=C/C=C(/C)Cl)C(=O)[C@@H]3CC(N)=O)[C@@H](O)[C@@H]2O)O[C@H](C)[C@H]1O
inactive: all assays above
